Source: PubChem (The Scripps Research Institute Molecular Screening Center)
CHRM5 PAM – potentiates acetylcholine response at human M5 receptor; P08912; CHO-K1 hM5, Fluo-8 calcium, ACh EC20 PAM; 0% = ACh EC20, 100% = ACh EC100; activation, % at 3 µM; 0.3% of 360,000 active; AID 624038;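 active = activation above the run cutoff, the mean activation of all test compounds plus 3 SD, cut at about 18% in these data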
Target sequence (P08912 whole entry, looked up): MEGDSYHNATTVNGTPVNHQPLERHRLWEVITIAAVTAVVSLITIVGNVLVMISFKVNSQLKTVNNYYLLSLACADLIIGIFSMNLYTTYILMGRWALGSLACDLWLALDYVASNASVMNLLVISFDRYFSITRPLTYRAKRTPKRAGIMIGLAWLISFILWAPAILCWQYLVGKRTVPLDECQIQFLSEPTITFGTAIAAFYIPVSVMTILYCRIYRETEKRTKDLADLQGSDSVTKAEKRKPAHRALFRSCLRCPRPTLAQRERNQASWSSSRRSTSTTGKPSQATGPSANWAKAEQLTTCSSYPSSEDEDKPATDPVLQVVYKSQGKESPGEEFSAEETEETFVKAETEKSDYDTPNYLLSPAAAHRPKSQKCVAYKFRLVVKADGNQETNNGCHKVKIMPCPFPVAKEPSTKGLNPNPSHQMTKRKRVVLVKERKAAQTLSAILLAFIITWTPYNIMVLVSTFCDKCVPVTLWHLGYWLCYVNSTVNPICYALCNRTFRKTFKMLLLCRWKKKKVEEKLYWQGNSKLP
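Test system: CHO-K1 hM5 cells / Doses: single-point, 3 µM nominal / Times: Post-acetylcholine fluorescence recording 140 s / Technique: Fluo-8 calcium fluorescence / Measure: Max/basal fluorescence ratio as % of EC20–EC100 ACh window / Benchmarks: low control EC20 acetylcholine (0%), high control EC100 acetylcholine (100%) / Replicates: one well per compound, no replicates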
M1 ag – human M1 muscarinic receptor agonism. activation, % at 3 µM. CHO-K1 hM1, Fluo-8 calcium fluorescence, agonist mode; 0% DMSO, 100% acetylcholine EC100. P11229. 0.33% of 360,000 active;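 active = activation above the run's mean compound activation plus 3 SD, cut at about 16% in these data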;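 note: peak over basal fluorescence ratio within a 140 s kinetic read after compound addition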
M1 PAM – human CHRM1 positive allosteric modulation; CHO-K1 hM1, Fluo-8 calcium fluorescence, ACh EC20; 0% = ACh EC20, 100% = maximal ACh; activation, % at 3 µM; P11229; 0.088% of 360,000 active; in the data active = activation above about 19%, passing the limit was not always enough
M1 antag – human CHRM1 antagonism; P11229; inhibition, % at 3 µM; CHO-K1 hM1, Fluo-8 calcium fluorescence, ACh EC80 antagonist; 1.3% of 360,000 active;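 active = percent inhibition above its own plate's cutoff, namely the mean of that plate's compound wells plus 3 SD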;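 note: peak over basal fluorescence ratio during 140 s after agonist addition; 0% = ACh EC80 plus DMSO and 100% = DMSO alone without agonist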
M5 ag – CHRM5 agonism in calcium assay. 0.19% of 360,000 active. AID 624037. activation, % at 3 µM. CHO-K1 hM5 cells, Fluo-8 calcium fluorescence; 0% DMSO wells, 100% maximal acetylcholine response;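 active = activation above the run's mean over test compounds plus 3 SD, cut at about 23% in these data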;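 note: signal is peak over basal fluorescence ratio across the kinetic read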
CHRM5 antagonist – antagonists of human muscarinic M5 receptor (CHRM5) | P08912 | CHO-hM5 cells, Fluo-8 calcium fluorescence, ACh EC80 | inhibition, % at 3 µM | 0.59% of 360,000 active | AID 624040;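 active = inhibition above a per-plate cutoff, the mean of that plate's test compounds plus 3 SD, cut at about 27% in these data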;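 note: 0% = acetylcholine EC80 with DMSO and 100% = DMSO without agonist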
* marks the source's active call; other numbers are inactive results; . = not tested or not shown. An excerpt weighted towards active compounds, which were near 2.1% of everything screened.

SMILES	CHRM5 PAM	M1 ag	M1 PAM	M1 antag	M5 ag	CHRM5 antagonist
CN(C)c1ccc(/C=C/C(=O)c2cccnc2)cc1	-28	60*	-18	28	107*	26
Cc1cc(NC(=O)c2cc(-c3ccco3)on2)nn1Cc1ccc(Cl)cc1	-4	-4	-6	11	0	5
CCOC(=O)C1CCCN(C(=O)CCCn2nnnc2CN2CCC(C)CC2)C1 (configuration not stated)	4	22*	0	-8	1	-3
CSc1cccc(NC(=S)N(CCCN2CCCC2)Cc2cccs2)c1	-9	-7	-24	36*	-17	4
Cc1ccc2c(c1)C1CN(C)CCC1N2C(=O)c1cccc(S(=O)(=O)N2CC(C)CC(C)C2)c1 (configuration not stated)	2	-8	-24	37*	-12	2
C/C=C(\C)CN1CCC(Oc2ccc(C(=O)NCc3ccccn3)cc2)CC1	1	-6	-5	5	-6	14
Cc1cc(C)nc(-n2nc(C)cc2NC(=O)CN2CCCC2)n1	4	-5	3	-4	0	-12
Cc1ccc(S(=O)(=O)c2c(C)nn(C(C)(C)C)c2OC(=O)C(C)C)cc1	-1	0	24	-3	4	-2
c1ccc(-c2nnsc2-c2ccccc2)cc1	-2	-9	2	-14	-5	1
O=C(Nc1ccccc1)Nc1cc(OCC(F)(F)F)cc(OCC(F)(F)F)c1	-18	-1	-21	25*	1	47*
N#CCc1ccc(NC(=O)/C=C/c2ccc([N+](=O)[O-])o2)cc1	2	-2	14	-16	-6	1
CCN1CCc2nc3ccccc3c(C(=O)Nc3ccc(NC(C)=O)cc3)c2C1	7	-1	17	-15	-5	4
CCC(=O)N[C@H]1C=C[C@H](CC(=O)OC)O[C@@H]1CO	6	.	.	.	2	-4
c1ccc(-c2nnc(SCc3cn4ccsc4n3)o2)cc1	-4	-3	10	1	-7	9
CC1CCCN(CCOCCOc2ccc(Cl)cc2Br)C1 (configuration not stated)	-13	-7	-23	66*	-9	10
CCOC(=O)C1CCCN(C(=O)Nc2ccccc2)C1 (configuration not stated)	-9	54*	-23	11	21	-6
CNC(=O)C1CCCN1S(=O)(=O)c1ccc(OC)cc1 (configuration not stated)	-1	-2	1	-6	-2	1
CCOc1ccc(N2CC(C(=O)OCC(=O)c3ccc(OC)cc3)CC2=O)cc1 (configuration not stated)	-2	-4	3	-10	-2	20
O=C(CC(Sc1n[nH]c(-c2ccccc2)n1)c1ccccc1)NCc1ccccc1 (configuration not stated)	0	-9	-3	-2	-3	-6
O=C(NC(Nc1nc2ccc([N+](=O)[O-])cc2s1)(C(F)(F)F)C(F)(F)F)c1cccnc1	-15	5	-5	23	9	26
CCOc1cc(C)c(S(=O)(=O)Nc2ccc3cn[nH]c3c2)cc1C	-16	6	-14	32*	9	30*
O=C(Cn1sc2ccccc2c1=O)NC12CC3CC(CC(C3)C1)C2	1	4	5	-2	11	4
O=c1[nH]c(/C=C\c2ccccc2F)nc(O)c1[N+](=O)[O-]	-2	0	14	-13	0	2
COc1cccc(NC(=O)C(c2ccccc2)N2CCCCC2)c1 (configuration not stated)	-21	-6	-23	50*	-12	15
COc1cccc(NC(=O)N(C)C[C@H]2Oc3cc(Br)ccc3S(=O)(=O)N([C@H](C)CO)C[C@H]2C)c1	1	-3	-12	20*	0	-8
SMILES	CHRM5 PAM	M1 ag	M1 PAM	M1 antag	M5 ag	CHRM5 antagonist
CC[C@H](C)Cc1cn([C@@H](CCCCNC(=O)OC(C)(C)C)C(=O)NCCCCCCCCCCC(=O)N2CCN(C(=O)OC(C)(C)C)CC2)nn1	-21	-2	-28	48*	-2	9
CC(=O)Nc1nc(-c2ccc([N+](=O)[O-])cc2)cs1	-6	-2	5	-6	-1	-10
Cc1ccc(C(=O)NCC(=O)OCCCn2c(=O)[nH]c3ccccc32)cc1C	-3	-3	6	-13	0	0
Cc1ccc(Sc2c([N+](=O)[O-])c(C)nn2C)cc1	-33	-8	-28	88*	-20	28*
CCCN1C2CCCC1CC(NC(=O)c1ccccc1)C2 (configuration not stated)	1	-6	-16	42*	-4	-6
CCNC(=S)NC1CC2CCC(C1)N2Cc1ccccc1 (configuration not stated)	-8	-11	-19	11	-6	11
Clc1ccc(CCNc2ncnc3nc[nH]c23)cc1	-22	6	-21	30*	13	20
CC1CN(C(=O)COc2ccc3c(-c4ccccc4)cc(=O)oc3c2)CC(C)O1 (configuration not stated)	-8	-2	-14	29*	0	8
CC(=O)c1cnn(-c2ccc(Cl)cc2)c1C	7	-2	17	-7	1	-1
Cn1c(N)c(-c2ccccc2)c2ccc([N+](=O)[O-])cc2c1=O	-9	62*	-24	42*	23	16
CC1(C(=O)NCc2cccc(C(F)(F)F)c2)CCN1Cc1ccc2ccccc2c1 (configuration not stated)	-16	-8	-19	32*	-3	1
CC(=O)Nc1ccc(Nc2nnc(-c3ccc(C)c(S(N)(=O)=O)c3)c3ccccc23)cc1	-2	-6	13	-15	-3	9
COC(=O)c1sc(NC(=O)OCc2ccccc2)nc1CCNC(=O)OC(C)(C)C	-2	.	.	.	-1	3
COc1cccc(CNc2nc(NCc3ccccc3)nc3ccsc23)c1	-21	15	-28	46*	31*	45*
COc1cccc(NC(=O)COc2cccc(-n3cnnn3)c2)c1	-2	-2	-5	21	-1	7
